Test results taken from ChEMBL document CHEMBL1122917, “Vinblastin-23-oyl amino acid derivatives: chemistry, physicochemical data, toxicity, and antitumor activities against P388 and L1210 leukemias” (J Med Chem, 1985).

How the values were obtained:
[1] = Acute iv toxicity against CD1 strain of 40 mice after 4 doses of injection; assay type: organism-based; conditions: CD1, mouse, in vivo
Method in brief: (§1)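 Acute toxicity in Swiss, CD1 or NMRI mice. Drugs given iv as sulfate salts. LD50 taken at day 14 from several dose levels, with 40–[…] mice per drug and strain.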

[2] = tested on: Mus musculus; experiment: Percent increase in life span at dose 60 mg/kg/day in 10 mice implanted with P388 leukemia cell line for 1,5,9 schedule days; assay type: functional
[3] = tested on: Mus musculus; experiment: Percent increase in life span at dose 55 mg/kg/day in 10 mice implanted with P388 leukemia cell line for 1,5,9 schedule days; assay type: functional
[4] = tested on: Mus musculus; experiment: Number of survivors of DBA2 mice on 60th day after inoculation with L1210 leukemia cell line intravenously at a dose of 45 mg/kg/day; 0/10; assay type: functional; conditions: route intravenous
[5] = tested on: Mus musculus; experiment: Percent increase in life span of DBA2 mice after inoculation with L1210 leukemia intravenously at a dose of 55 mg/kg per day; assay type: functional; conditions: route intravenous
Method in brief: (§2)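 Female DBA2 mice inoculated iv on day 0 with 10^4 L1210 cells; drugs given iv as sulfate salts in physiological saline, mostly once on day 1. %ILS from all deaths and survivors as (T/C × 100) − 100; survivors scored on days 30 and 60.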

[6] = tested on: Mus musculus; experiment: Number of survivors on 60th day at dose 55 mg/kg/day in 10 mice implanted with P388 leukemia cell line; 1/10; assay type: functional
[7] = tested on: Mus musculus; experiment: Number of survivors on 60th day at dose 65 mg/kg/day in 10 mice implanted with P388 leukemia cell line for 1st scheduled day; 1/10; assay type: functional
[8] = Acute iv toxicity against Swiss strain of 40 mice after 4 doses of injection; assay type: organism-based; conditions: mouse, in vivo; method in brief: as §1
[9] = tested on: Mus musculus; experiment: Number of survivors of DBA2 mice on 60th day after inoculation with L1210 leukemia cell line intravenously at a dose of 9 mg/kg/day; 0/10; assay type: functional; conditions: route intravenous
Method in brief: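 Female DBA₂ mice received 10⁴ L1210 cells iv on day 0. Compounds were given iv as sulfate salts in physiological saline, as a single dose on day 1 (mg/kg per day). Groups were 10 mice. Survivors were counted on day 60. Cells were maintained by ip passage in DBA₂ mice.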

[10] = tested on: Mus musculus; experiment: Percent increase in life span of DBA2 mice after inoculation with L1210 leukemia intravenously at a dose of 9 mg/kg per day; assay type: functional; conditions: route intravenous; method in brief: as §2
[11] = tested on: Mus musculus; experiment: Number of survivors of DBA2 mice on 30th day after inoculation with L1210 leukemia cell line intravenously at a dose of 6 mg/kg/day; 0/10; assay type: functional; conditions: route intravenous
[12] = tested on: Mus musculus; experiment: Number of survivors on 60th day at dose 4 mg/kg/day in 10 mice implanted with P388 leukemia cell line; 2/10; assay type: functional
[13] = tested on: Mus musculus; experiment: Number of survivors on 30th day at dose 4 mg/kg/day in 10 mice implanted with P388 leukemia cell line; 0 /10; assay type: functional
[14] = tested on: Mus musculus; experiment: Percent increase in life span at dose 3 mg/kg/day in 10 mice implanted with P388 leukemia cell line; assay type: functional
Method in brief: (§3)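 Female DBA2 mice inoculated iv on day 0 with 10^4 P388 cells; single iv treatment on day 1 with drug as sulfate salt in physiological saline. Survival followed; %ILS from all deaths and survivors as (T/C × 100) − 100, maximal MST 30 days; survivors counted on days 30 and 60. Most experiments confirmed three times.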

[15] = tested on: Mus musculus; experiment: Percent increase in life span of DBA2 mice after inoculation with L1210 leukemia intravenously at a dose of 3 mg/kg per day; assay type: functional; conditions: route intravenous; method in brief: as §2
[16] = tested on: Mus musculus; experiment: Number of survivors of DBA2 mice on 60th day after inoculation with L1210 leukemia cell line intraperitoneally at a dose of 6 mg/kg/day; 0/10; assay type: functional; conditions: route intraperitoneal
[17] = tested on: Mus musculus; experiment: Number of survivors on 60th day at dose 5 mg/kg/day in 10 mice implanted with P388 leukemia cell line; 0/10; assay type: functional
[18] = tested on: Mus musculus; experiment: Number of survivors on 60th day at dose 4 mg/kg/day in 10 mice implanted with P388 leukemia cell line; 0/10; assay type: functional
[19] = tested on: Mus musculus; experiment: Percent increase in life span at dose 4 mg/kg/day in 10 mice implanted with P388 leukemia cell line for 1st scheduled day; assay type: functional
Method in brief: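 Female DBA2 mice inoculated iv on day 0 with 10^5 P388 cells; iv dosing of sulfate salts in physiological saline on day 1 only or on days 1, 8 and 15. %ILS from all deaths and survivors as (T/C × 100) − 100, maximal MST 60 days; survivors scored on day 60.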

[20] = tested on: Mus musculus; experiment: Number of survivors on 60th day at dose 4 mg/kg/day in 10 mice implanted with P388 leukemia cell line for 1st scheduled day; 0/10; assay type: functional
[21] = tested on: Mus musculus; experiment: Percent increase in life span at dose 11 mg/kg/day in 10 mice implanted with P388 leukemia cell line; assay type: functional; method in brief: as §3
[22] = tested on: Mus musculus; experiment: Number of survivors of DBA2 mice on 30th day after inoculation with L1210 leukemia cell line intraperitoneally at a dose of 6 mg/kg/day; 0/10; assay type: functional; conditions: route intraperitoneal
[23] = tested on: Mus musculus; experiment: Number of survivors of DBA2 mice on 30th day after inoculation with L1210 leukemia cell line intraperitoneally at a dose of 3 mg/kg/day; 0/10; assay type: functional; conditions: route intraperitoneal
[24] = tested on: Mus musculus; experiment: Number of survivors of DBA2 mice on 60th day after inoculation with L1210 leukemia cell line intravenously at a dose of 1.5 mg/kg/day; 0/10; assay type: functional; conditions: route intravenous
[25] = tested on: Mus musculus; experiment: Number of survivors of DBA2 mice on 60th day after inoculation with L1210 leukemia cell line intraperitoneally at a dose of 0.22 mg/kg/day; 0/10; assay type: functional; conditions: route intraperitoneal
[26] = tested on: Mus musculus; experiment: Number of survivors of DBA2 mice on 60th day after inoculation with L1210 leukemia cell line intraperitoneally at a dose of 1 mg/kg/day; 0/10; assay type: functional; conditions: route intraperitoneal
[27] = tested on: Mus musculus; experiment: Number of survivors of DBA2 mice on 60th day after inoculation with L1210 leukemia cell line intravenously at a dose of 0.5 mg/kg/day; 0/10; assay type: functional; conditions: route intravenous
[28] = tested on: Mus musculus; experiment: Number of survivors of DBA2 mice on 60th day after inoculation with L1210 leukemia cell line intravenously at a dose of 2.5 mg/kg/day; 0/10; assay type: functional; conditions: route intravenous
[29] = tested on: Mus musculus; experiment: Percent increase in life span at dose 0.5 mg/kg/day in 10 mice implanted with P388 leukemia cell line; assay type: functional
[30] = tested on: Mus musculus; experiment: Percent increase in life span of DBA2 mice after inoculation with L1210 leukemia intravenously at a dose of 2.5 mg/kg per day; assay type: functional; conditions: route intravenous; method in brief: as §2
[31] = tested on: Mus musculus; experiment: Percent increase in life span of DBA2 mice after inoculation with L1210 leukemia intravenously at a dose of 3.5 mg/kg per day; assay type: functional; conditions: route intravenous
[32] = tested on: Mus musculus; experiment: Number of survivors on 30th day at dose 2 mg/kg/day in 10 mice implanted with P388 leukemia cell line; 0/10; assay type: functional
[33] = tested on: Mus musculus; experiment: Percent increase in life span at dose 2 mg/kg/day in 10 mice implanted with P388 leukemia cell line; assay type: functional; method in brief: as §3
[34] = tested on: Mus musculus; experiment: Number of survivors of DBA2 mice on 30th day after inoculation with L1210 leukemia cell line intravenously at a dose of 3 mg/kg/day; 0/11; assay type: functional; conditions: route intravenous
[35] = tested on: Mus musculus; experiment: Number of survivors on 30th day at dose 2.5 mg/kg/day in 10 mice implanted with P388 leukemia cell line; 0/10; assay type: functional
[36] = tested on: Mus musculus; experiment: Number of survivors on 30th day at dose 3 mg/kg/day in 10 mice implanted with P388 leukemia cell line; 0/10; assay type: functional

Row | SMILES | LD50 [1] [mg/kg] | LD50 [8] [mg/kg] | Survivors [9] | ILS at 9 mg/kg/day [10] [%] | Survivors [11] | ILS at 3 mg/kg/day [14] [%] | ILS at 3 mg/kg/day [15] [%] | Survivors [16] | Survivors [17] | Survivors [18] | ILS at 4 mg/kg/day [19] [%] | Survivors [20] | Survivors [23] | Survivors [28] | ILS at 2.5 mg/kg/day [30] [%] | Survivors [32] | ILS at 2 mg/kg/day [33] [%] | other results
1 | CCOC(=O)[C@H](Cc1c[nH]c2ccccc12)NC(=O)[C@@]1(O)[C@H](O)[C@]2(CC)C=CCN3CC[C@@]4(c5cc([C@@]6(C(=O)OC)C[C@H]7C[N@](CCc8c6[nH]c6ccccc86)C[C@](O)(CC)C7)c(OC)cc5N(C)[C@@]14C)[C@@H]32 | 110 | 94 |  |  |  |  |  |  |  |  |  |  |  |  |  |  |  | ILS at 60 mg/kg/day [2]: > 426%; ILS at 55 mg/kg/day [3]: > 426%; Survivors [4]: 0; ILS at 55 mg/kg/day [5]: 55.3%; Survivors [6]: 1; Survivors [7]: 1
2 | CCOC(=O)[C@@H](NC(=O)[C@@]1(O)[C@H](O)[C@]2(CC)C=CCN3CC[C@@]4(c5cc([C@@]6(C(=O)OC)C[C@H]7C[N@](CCc8c6[nH]c6ccccc86)C[C@](O)(CC)C7)c(OC)cc5N(C)[C@@]14C)[C@@H]32)[C@@H](C)CC |  |  | 0 | 64 | 0 |  |  |  |  |  |  |  |  |  |  |  |  | 
3 | CC[C@]1(O)C[C@@H]2CN(CCc3c([nH]c4ccccc34)[C@@](C(=O)OC)(c3cc4c(cc3OC)N(C)[C@H]3[C@@](O)(C(=O)OC)[C@H](OC(C)=O)[C@]5(CC)C=CCN6CC[C@]43[C@@H]65)C2)C1 [VINBLASTINE] | 28 | 26 | 0 | -21.6 | 0 | 30.8 | 30.3 | 0 | 0 | 0 | 52 | 0 | 0 |  |  |  |  | Survivors [12]: 2; Survivors [13]: 0; ILS at 11 mg/kg/day [21]: -40%; Survivors [22]: 0
4 | CC[C@]1(O)C[C@H]2CN(CCc3c([nH]c4ccccc34)[C@@](C(=O)OC)(c3cc4c(cc3OC)N(C=O)[C@H]3[C@@](O)(C(=O)OC)[C@H](OC(C)=O)[C@]5(CC)C=CCN6CC[C@]43[C@@H]65)C2)C1 [VINCRISTINE] |  |  |  |  |  |  | 28.8 |  |  |  |  |  |  | 0 | 30 | 0 | -46 | Survivors [24]: 0; Survivors [25]: 0; Survivors [26]: 0; Survivors [27]: 0; ILS at 0.5 mg/kg/day [29]: 4%; ILS at 3.5 mg/kg/day [31]: 14.7%
5 | CC[C@]1(O)C[C@@H]2CN(CCc3c([nH]c4ccccc34)[C@@](C(=O)OC)(c3cc4c(cc3OC)N(C)[C@H]3[C@@](O)(C(N)=O)[C@H](O)[C@]5(CC)C=CCN6CC[C@]43[C@@H]65)C2)C1 [VINDESINE] |  |  |  |  |  | 23 |  | 0 | 0 | 0 | 43 | 0 | 0 | 0 | 13.3 | 0 | 27.1 | Survivors [34]: 0; Survivors [35]: 0; Survivors [36]: 0
